Assay outcomes (PubChem)
A selection: hits, their analogues and other compounds. The true share with any hit is near 0.55%.
OXTR agonist – activates the human oxytocin receptor; 0.32% of 320,000 active; P30559; activation, % at 3 µM; CHO-OTR cells, Fluo-8 calcium fluorescence; normalized: DMSO 0%, oxytocin 100%; AID 2435;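 active = activation above the mean of all tested compounds plus 3 SD, cutoff set per screening run, cut at about 20% in these data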;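 note: peak over basal fluorescence ratio from a 100 s FLIPR kinetic read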
OXTR potentiate – potentiates the human oxytocin receptor response. 0.061% of 320,000 active. CHO-OTR cells, Fluo-8 calcium fluorescence, potentiator mode; 0% = oxytocin EC15, 100% = EC100. activation, % at 3 µM. P30559;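 active = activation above that plate's cutoff, the mean activation of tested compounds plus 3 SD, cut at about 6.6% in these data, passing the limit was not always enough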;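 note: 100% uses oxytocin at 75 nM as the full agonist control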
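Material: human OTR in CHO cells. Compound: 3.0 µM, one dose. Timing: compound 6 min at room temperature before oxytocin, 100 s read. Evaluation: % activation of max/min ratio relative to oxytocin controls. Replication: single well per compound, singlicate. Signal: Fluo-8 calcium dye fluorescence.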
TRPN1 ag – activates the zebrafish TRPN1 channel; HEK293 zebrafish TRPN1-YFP, Fluo-8 calcium fluorescence; 100% = response to 87 µM carbachol; activation, % at 3 µM; 0.18% of 220,000 active;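 active = activation above its plate's cutoff, the mean activation of test wells on that plate plus 3 SD, cut at about 19% in these data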;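 note: 0% = DMSO alone and 100% = 87 µM carbachol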
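Material: zebrafish TRPN1-YFP in HEK293 cells; Doses: single test compound dose, 3 µM nominal, 0.3% DMSO; Timing: dye loading 1 h at 37 °C, then 30 min room temperature; Technique: intracellular calcium fluorescence with Fluo-8; Benchmarks: high carbachol 87 µM, low DMSO alone.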
TRPML3 agonist – human mucolipin-3 channel agonism | Q8TDD5 | HEK293 TRPML3-YFP, Fluo-8 calcium fluorescence; 100% = the carbachol control signal | activation, % at 3 µM | 0.29% of 220,000 active | AID 1448;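 active = activation above its plate's cutoff, the mean activation of the plate's test wells plus 3 SD, cut at about 12% in these data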;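 note: 0% = DMSO only wells and 100% = carbachol wells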
Target sequence (Q8TDD5 whole entry, looked up): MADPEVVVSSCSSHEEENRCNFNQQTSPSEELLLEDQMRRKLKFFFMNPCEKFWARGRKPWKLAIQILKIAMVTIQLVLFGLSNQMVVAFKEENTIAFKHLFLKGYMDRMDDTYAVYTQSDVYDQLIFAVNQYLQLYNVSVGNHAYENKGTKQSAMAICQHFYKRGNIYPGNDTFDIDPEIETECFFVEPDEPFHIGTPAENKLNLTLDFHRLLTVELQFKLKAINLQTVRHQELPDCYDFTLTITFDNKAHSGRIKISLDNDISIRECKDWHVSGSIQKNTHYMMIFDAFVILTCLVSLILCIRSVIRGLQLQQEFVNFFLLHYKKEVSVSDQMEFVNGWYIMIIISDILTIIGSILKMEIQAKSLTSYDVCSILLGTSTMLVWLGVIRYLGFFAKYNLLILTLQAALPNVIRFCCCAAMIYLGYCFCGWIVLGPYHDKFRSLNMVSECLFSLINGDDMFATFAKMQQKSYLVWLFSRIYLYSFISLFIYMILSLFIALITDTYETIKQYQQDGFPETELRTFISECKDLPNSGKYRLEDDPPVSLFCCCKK
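Material: HEK293 cells stably carrying human TRPML3-YFP; compound dosing: single dose, 3 µM final nominal compound, 0.3% DMSO final; incubation: 1-h 37 °C dye load, 5-s basal, 120-s post-compound reads; technique: Fluo-8 intracellular calcium fluorescence, excitation 470-495 nm, emission 515-575 nm; read-out basis: percent activation from peak-to-basal fluorescence ratio, scaled between DMSO and carbachol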
V1aR counter – counter-screen for oxytocin receptor agonists: human V1a receptor agonists | CHO-V1R cells, Fluo-8 calcium fluorescence, agonist mode; 0% DMSO, 100% 3 nM vasopressin | 0.25% of 320,000 active | P37288 | activation, % at 3 µM;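 active = activation above the mean activation of all tested compounds plus 3 SD, per screening run, cut at about 20% in these data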;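 note: signal is peak over basal fluorescence ratio across a 100 second FLIPR read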
TRPN1 counter – activates zebrafish TRPN1, counter-screen for TRPML3 agonists. activation, % at 3 µM. HEK293 zebrafish TRPN1-YFP, Fluo-8 calcium fluorescence; scaled: carbachol wells 100%, DMSO wells 0%. 10% of 310 active. shares compounds with TRPML3 agonist;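 active = mean activation over replicates above a set limit taken from the earlier TRPN1 channel primary screen, cut at about 19% in these data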;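 note: 100% = carbachol and 0% = 0.3% DMSO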
TRPML3 confirm – confirmation of human TRPML3 channel agonists. shares compounds with TRPML3 agonist. HEK293 TRPML3-YFP, Fluo-8 calcium fluorescence; 100% set by carbachol, 0% by DMSO. activation, % at 3 µM. 80% of 310 active;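 active = activation above a set limit derived from the earlier primary screen, cut at about 12% in these data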
OXTR agonist cf – human OXTR agonism, confirmation | activation, % at 3 µM | CHO-OTR cells, Fluo-8 calcium fluorescence, agonist | shares compounds with OXTR agonist | 20% of 390 active;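 active = mean activation above about 20% derived from the earlier single-dose screen, limit read from the data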;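 note: peak over minimum fluorescence ratio per well during a 100 second FLIPR read; 0% = DMSO alone and 100% = oxytocin high control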
V1R ag counter 3x – counter-screen for oxytocin receptor agonists: V1a receptor agonists | CHO-V1R cells, Fluo-8 calcium fluorescence, agonist | AID 434991 | activation, % at 3 µM | 10% of 390 active | shares compounds with OXTR agonist;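 active = mean activation over triplicate exceeds the hit threshold set in the earlier primary screen, cut at about 20% in these data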;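 note: peak over basal fluorescence ratio within a 100 second read; 0% = DMSO alone and 100% = 3 nM vasopressin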
OXTR pot confirm – confirmation of human oxytocin receptor potentiators; shares compounds with OXTR potentiate; CHO-OTR cells, Fluo-8 calcium fluorescence, potentiation; scaled from low-dose to maximal oxytocin; activation, % at 3 µM; 180 tested, under 10 active;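 active = mean percent activation over triplicates above a cutoff set from solvent-only control plates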;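 note: compounds tested in the presence of an EC15 dose of oxytocin; 0% = EC15 oxytocin with DMSO and 100% = EC100 oxytocin with DMSO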
V1aR agonist cf – confirmation of human vasopressin V1a receptor agonists | shares compounds with V1aR counter | CHO-V1R cells, Fluo-8 calcium fluorescence, agonist | activation, % at 3 µM | 20% of 180 active;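 active = average activation exceeds primary screen hit cutoff, cut at about 21% in these data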;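 note: peak over basal fluorescence ratio during a 100 s FLIPR read; 0% = DMSO only wells and 100% = 3 nM vasopressin wells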
OXTR ag counter – counter-screen for V1a receptor agonists: oxytocin receptor agonists. shares compounds with V1aR counter. CHO-OTR cells, Fluo-8 calcium fluorescence, agonist. activation, % at 3 µM. 10% of 180 active;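 active = mean activation over three repeats above the cutoff from the earlier oxytocin receptor agonist screen, cut at about 20% in these data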;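 note: peak over minimum fluorescence ratio within a 100 second FLIPR read; 0% = DMSO only wells and 100% = oxytocin high control wells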
Active calls of the source: *; · = no result given.

SMILES	OXTR agonist	OXTR potentiate	TRPN1 ag	TRPML3 agonist	V1aR counter	others
CC(=O)OC1=CC[C@H]2[C@@H]3CC[C@H]4C[C@H](OC(C)=O)[C@@H](OC(C)=O)C[C@]4(C)[C@H]3CC[C@]12C	-0.9	-1.4	·	·	0.1
O=C1/C(=C\c2ccccc2)C2OCC=C3CN4CCC56c7ccccc7N1C5C2C3CC46 (stereo not given)	20.1*	-5.4	4.2	2.5	13.9
CCCCCn1c(=O)c(C(=O)Nc2ccccc2C)c(O)c2ccccc21	-0.7	-6.0	·	·	0.0
CN1/C(=C\C=C2C(=O)NC(=O)NC2=O)C(C)(C)c2ccccc21	25.0*	-14.3	42.3*	17.4*	31.5*
Cc1ccc2c(c1)C1CN(C)CCC1N2C(=O)Nc1cccc(Cl)c1 (stereo not given)	30.2*	-12.4	8.7	1.6	20.1	OXTR agonist cf=7.7;V1R ag counter 3x=5.5
COC(=O)C1=C(c2ccccc2)C[C@@H]2CC[C@H]1N2C(=O)NCCCOC(C)C	0.3	6.8	·	·	5.4
COc1cc2c(cc1OC)CN(c1ccc([N+](=O)[O-])c(C(F)(F)F)c1)CC2	5.7	-16.4	0.9	0.4	5.6
CCCCn1c(=O)c(C(=O)NCc2ccccc2Cl)c(O)c2ccccc21	38.0*	-22.6	·	·	0.4	OXTR agonist cf=-0.2;V1R ag counter 3x=0.6
CC1(C)CSC(=NCc2ccccc2)N1	16.0	-16.0	60.7*	58.1*	13.6
CCOC(=O)C1SC2(C(F)F)CC1(O)c1c(c(OC)c3occc3c1OC)O2 (stereo not given)	-1.1	-6.0	-0.4	-0.5	-0.9
O=C1CC2OCC=C3CN4CCC56c7cc([N+](=O)[O-])ccc7N1C5C2C3CC46 (stereo not given)	0.3	3.7	-1.3	0.0	-0.2
O=C1NC(=O)N(Cc2ccc(F)cc2)C(=O)/C1=C\c1ccoc1	30.9*	-22.9	13.3	8.6	29.2*
NC(N)=N/N=C/c1cn(-c2ccccc2)nc1-c1cccs1	-0.2	-4.6	-0.5	1.0	-1.1
Cc1c2cnn(CC(=O)N3CCC4(CC3)OCCO4)c(=O)c2c(C)n1Cc1ccccc1Cl	-0.5	-6.0	·	·	-0.3
C[C@]12CCC3C(C1CCC2=O)[C@H](O)C[C@H]1C[C@@H](O)CC[C@]31C (stereo not given in full)	1.2	-4.5	·	·	1.3
Nc1cc(Cl)cc(C(=O)O)c1Cl	0.2	3.6	·	·	0.2
O=C(COc1ccc2ccccc2c1)N1CCN(Cc2c[nH]c3ccccc23)CC1	24.0*	-17.9	0.9	2.0	8.5	OXTR agonist cf=9.6;V1R ag counter 3x=4.2
CN1/C(=C\C=C\C2=[N+](C)c3ccc4ccccc4c3C2(C)C)C(C)(C)c2ccccc21	80.5*	-23.7	23.8*	28.7*	58.7*
COc1ccc(CC(C)NCCC(c2ccccc2)c2ccccc2)cc1 (stereo not given)	21.0*	-18.3	·	·	11.8	OXTR agonist cf=9.0;V1R ag counter 3x=3.8
CCOc1ccc(NC(=O)c2c(O)[nH]c(=O)[nH]c2=O)cc1	-0.6	-0.8	·	·	0.5
CN1CCN(C(=O)COc2ccc(S(=O)(=O)NC3CCCCC3)cc2Cl)CC1	0.1	-8.9	·	·	-0.5
CN1CCN(c2ccc([N+](=O)[O-])c(N)c2)CC1	-0.1	-5.1	5.2	0.5	2.1
CCCCCCn1c(=O)c(C(=O)Nc2ncccc2C)c(O)c2ccccc21	37.8*	-20.7	·	·	45.6*
O=C1NC(=O)N(c2ccc(Cl)cc2)C(=O)/C1=C\c1ccc(Sc2nc3ccccc3[nH]2)o1	29.4*	-16.0	21.6*	12.2*	36.3*
O=C1CCCN1CC#CCN1CCCC1	1.3	-12.2	2.5	26.6*	0.4	TRPN1 counter=6.1;TRPML3 confirm=35.0*
SMILES	OXTR agonist	OXTR potentiate	TRPN1 ag	TRPML3 agonist	V1aR counter	others
FC(F)(F)c1cccc(C2NCc3ccccc3-n3cccc32)c1 (stereo not given)	-1.7	-21.0	·	·	-0.4
CN(C)c1ccc(/C=C/[N+](=O)[O-])cc1	18.4	-5.9	11.3	6.5	29.4*	V1aR agonist cf=37.9*;OXTR ag counter=24.1*
O=C(COc1ccc(Br)cc1)N1CCN(Cc2c[nH]c3ccccc23)CC1	9.9	-24.2	0.9	0.9	5.0
CCOc1cc2c(cc1OCC)-n1cccc1C(c1cc(C)c(OC)cc1C)NC2 (stereo not given)	2.4	-5.2	·	·	29.1*	V1aR agonist cf=0.1;OXTR ag counter=0.4
Cc1ccc(S(=O)(=O)NC(Cc2cnc[nH]2)C(=O)O)cc1 (stereo not given)	0.0	-2.6	0.4	0.8	0.5
O=C(Cn1ncc2c3ccccc3n(Cc3ccc(F)cc3)c2c1=O)N1CCC2(CC1)OCCO2	-1.4	6.0	1.4	-0.5	-1.0
COc1ccc(C(c2c(O)c3ccccc3oc2=O)c2c(C)n(C)n(-c3ccccc3)c2=O)cc1 (stereo not given)	-1.1	12.3*	0.1	0.3	-1.1	OXTR pot confirm=-10.3
Oc1c(Cl)c(Cl)c(Cl)c(Cl)c1Cl	9.7	-14.2	·	·	13.4
Oc1ccc(C2NCc3ccccc3-n3cccc32)cc1Cl (stereo not given)	27.9*	-22.6	-0.5	1.4	17.1	OXTR agonist cf=9.8;V1R ag counter 3x=1.8
CN1CCN(c2ccc(S(C)(=O)=O)cc2[N+](=O)[O-])CC1	0.8	-2.4	2.1	0.9	0.3
C=CCn1c(O)c(C=Nc2ccc(OC)cc2C)c(=O)[nH]c1=O	-1.1	-5.3	-0.8	1.0	-0.4
CCCCn1c(=O)c(C(=O)Nc2ncccc2C)c(O)c2ccccc21	35.5*	-10.8	·	·	38.7*
CN1CCN(c2ccc([N+](=O)[O-])c(SCCO)c2)CC1	3.7	11.9*	0.5	-0.2	0.1	OXTR pot confirm=-7.8
CCOc1cc2c(cc1OCC)-n1cccc1C(c1ccc(F)c(OC)c1)NC2 (stereo not given)	22.3*	-7.1	·	·	15.5	OXTR agonist cf=7.0;V1R ag counter 3x=3.3
CN1CCN(c2ccc([N+](=O)[O-])c3no[n+]([O-])c23)CC1	18.7	-23.8	18.3	6.3	27.5*	V1aR agonist cf=5.1;OXTR ag counter=5.4
